Non-standard residues stand in square brackets, D forms with d. Residues, ends and D or L forms follow the SMILES beside them. *: point of attachment. Asu = N[C@@H](CCCCCC(=O)O)C(=O)O; Aib = CC(C)(N)C(=O)O; NHOH = ON*
Assays:
Histone deacetylase 1 [1] = target: T1, Histone deacetylase 1 (Rattus norvegicus, UniProt Q4QQW4); assay: Inhibition of HDAC1 in rat liver extract
[2] = Inhibition of HDAC6 in rat liver extract
Histone deacetylase 1 [3] = target: Histone deacetylase 1 (Homo sapiens, UniProt Q13547); assay: Inhibition of FLAG-tagged HDAC1 expressed in human 293T cells; type: cell-based
In short: (§1)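 FLAG-HDAC1 or FLAG-HDAC6 was immunoprecipitated with M2 agarose from lysates of overexpressing 293T cells, washed in enzyme buffer and diluted 1:10. Bead suspension, inhibitor and unselective fluorogenic substrate ZMAL were incubated at 37 C for 180 min. The reaction was stopped with TSA/borate pH 9.5/NDA and read at ex 330/em 390 nm. IC50 came from a dilution series against 0% and 100% (TSA) inhibition standards. Selectivity is the ratio of HDAC1 to HDAC6 IC50.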

[4] = target: T2, Protein deacetylase HDAC6 (Homo sapiens, UniProt Q9UBN7); assay: Inhibition of FLAG-tagged HDAC6 expressed in human 293T cells; type: cell-based
T2 sequence (Q9UBN7 whole entry): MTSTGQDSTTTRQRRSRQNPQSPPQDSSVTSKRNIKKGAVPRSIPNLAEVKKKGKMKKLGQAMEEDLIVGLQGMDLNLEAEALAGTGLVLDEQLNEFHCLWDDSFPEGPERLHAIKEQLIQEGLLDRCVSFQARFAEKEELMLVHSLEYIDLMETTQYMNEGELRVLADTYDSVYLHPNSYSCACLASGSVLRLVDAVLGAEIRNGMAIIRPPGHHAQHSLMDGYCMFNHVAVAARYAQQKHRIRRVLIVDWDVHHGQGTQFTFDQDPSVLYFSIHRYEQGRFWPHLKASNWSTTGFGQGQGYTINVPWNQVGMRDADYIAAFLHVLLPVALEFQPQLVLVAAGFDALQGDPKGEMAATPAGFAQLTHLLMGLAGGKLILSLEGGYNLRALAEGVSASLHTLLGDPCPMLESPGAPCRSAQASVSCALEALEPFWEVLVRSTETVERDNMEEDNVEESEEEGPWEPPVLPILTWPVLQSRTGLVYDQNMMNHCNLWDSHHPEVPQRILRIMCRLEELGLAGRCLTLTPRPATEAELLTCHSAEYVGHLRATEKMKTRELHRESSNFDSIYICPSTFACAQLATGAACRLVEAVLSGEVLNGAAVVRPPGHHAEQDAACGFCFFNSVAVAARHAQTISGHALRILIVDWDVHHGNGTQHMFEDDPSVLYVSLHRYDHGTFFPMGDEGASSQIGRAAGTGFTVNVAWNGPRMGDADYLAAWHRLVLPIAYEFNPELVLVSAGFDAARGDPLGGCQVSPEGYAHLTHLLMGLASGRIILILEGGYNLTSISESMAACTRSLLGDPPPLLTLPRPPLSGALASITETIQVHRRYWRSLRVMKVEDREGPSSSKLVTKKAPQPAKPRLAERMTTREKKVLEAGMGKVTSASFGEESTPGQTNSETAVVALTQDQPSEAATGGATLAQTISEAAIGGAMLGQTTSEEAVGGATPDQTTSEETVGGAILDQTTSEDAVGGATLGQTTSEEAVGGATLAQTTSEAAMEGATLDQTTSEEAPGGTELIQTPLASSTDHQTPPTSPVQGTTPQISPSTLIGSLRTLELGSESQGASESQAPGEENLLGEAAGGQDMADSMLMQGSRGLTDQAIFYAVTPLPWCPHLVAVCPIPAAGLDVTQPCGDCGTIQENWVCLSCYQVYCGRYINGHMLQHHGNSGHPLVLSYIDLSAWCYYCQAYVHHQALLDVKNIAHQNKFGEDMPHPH

Rattus norvegicus = species: Rattus norvegicus; assay: Selectivity for rat liver HDAC6 over rat liver HDAC1
Homo sapiens = species: Homo sapiens; assay: Selectivity for human FLAG-tagged HDAC6 over human FLAG-tagged HDAC1; in short: as §1
MCF7 = assay: Cytotoxicity against human MCF7 cells after 48 hrs by One aqueous proliferation assay; type: functional, cell-based; conditions: MCF7, 48 h
In short: (§2)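 Cells seeded at 5000 per well, with compound or DMSO vehicle added 24 h after seeding. Incubated 48 h at 37 C, three replicates per concentration. Growth was read by MTS absorbance at 490 nm. GI50 is the concentration reducing cell number by 50% versus control.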

SQ20B = assay: Cytotoxicity against human SQ20B cells after 48 hrs by One aqueous proliferation assay; type: functional, cell-based; in short: as §2
HeLa = assay: Cytotoxicity against human HeLa cells after 48 hrs by One aqueous proliferation assay; type: functional, cell-based; in short: as §2
Jurkat = assay: Cytotoxicity against human Jurkat cells after 48 hrs by One aqueous proliferation assay; type: functional, cell-based; in short: as §2
MCF-10A = assay: Cytotoxicity against human MCF10A cells after 48 hrs by One aqueous proliferation assay; type: functional, cell-based; in short: as §2
PC-3 = assay: Cytotoxicity against human PC3 cells after 48 hrs by One aqueous proliferation assay; type: functional, cell-based; conditions: PC-3, 48 h; in short: as §2
Histone deacetylase 1 [5] = target: T1, Histone deacetylase 1; assay: Inhibition of HDAC1 in rat liver extract by trypsin assay
In short: (§3)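 Same rat liver extract and the subtype-selective substrates (Z-(propionyl)Lys-AMC for HDAC1, Boc(Ac)Lys-(F3-AMC) for HDAC6), incubated with inhibitor at 37 C. After incubation the reaction was developed with trypsin instead of NDA. IC50 was taken from a dilution series against 0% and 100% (TSA) inhibition standards.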

[6] = Inhibition of HDAC6 in rat liver extract by trypsin assay; in short: as §3

Histone deacetylase 1 (Homo sapiens, UniProt Q13547), sequence (Q13547 whole entry): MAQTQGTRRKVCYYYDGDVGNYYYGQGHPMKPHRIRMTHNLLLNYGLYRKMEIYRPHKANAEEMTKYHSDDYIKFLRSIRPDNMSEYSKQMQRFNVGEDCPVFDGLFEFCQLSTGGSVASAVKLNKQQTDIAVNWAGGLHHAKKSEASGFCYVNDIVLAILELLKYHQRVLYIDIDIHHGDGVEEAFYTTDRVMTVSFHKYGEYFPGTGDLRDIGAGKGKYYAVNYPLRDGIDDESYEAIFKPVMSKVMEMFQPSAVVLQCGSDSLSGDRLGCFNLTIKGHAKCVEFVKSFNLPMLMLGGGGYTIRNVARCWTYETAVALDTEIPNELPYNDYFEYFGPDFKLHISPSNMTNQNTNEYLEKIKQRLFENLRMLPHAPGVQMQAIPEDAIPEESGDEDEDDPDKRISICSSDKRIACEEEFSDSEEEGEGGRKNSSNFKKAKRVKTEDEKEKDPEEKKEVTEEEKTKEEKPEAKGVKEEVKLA
T1 sequence (Q4QQW4 whole entry): as the sequence (Q13547 whole entry) above, with R8K, D399E, E424D, L481M counted along it

SMILES	IC50 (Histone deacetylase 1 [1]) [µM]	IC50 [2] [µM]	IC50 (Histone deacetylase 1 [3]) [µM]	IC50 [4] [µM]	Ratio IC50 (Rattus norvegicus)	Ratio IC50 (Homo sapiens)	IC50 (MCF7) [µM]	IC50 (SQ20B) [µM]	IC50 (HeLa) [µM]	IC50 (Jurkat) [µM]	IC50 (MCF-10A) [µM]	IC50 (PC-3) [µM]	IC50 (Histone deacetylase 1 [5]) [µM]	IC50 [6] [µM]
COC(=O)[C@H](Cc1ccc(-c2ccco2)cc1)NC(=O)CCCCCCCC(=O)NO	2.44	0.47	9.76	2.33	5.19	4.19	18							
COC(=O)[C@H](Cc1ccc(-c2ccsc2)cc1)NC(=O)CCCCCCCC(=O)NO	3.01	0.81	19.2	1.77	3.72	10.8	17	37	10	2.8	32	10		
COC(=O)[C@H](Cc1ccc(-c2ccc(-c3ccccc3)cc2)cc1)NC(=O)CCCCCCC(=O)NO	0.13	0.78	0.96	0.69	0.17	1.39	0.8							
COC(=O)[C@H](Cc1ccc(-c2ccc(-c3ccccc3)cc2)cc1)NC(=O)CCCCCCCC(=O)NO	8.76	6.76	38.3	14.7	1.3	2.6	3.8							
COC(=O)[C@H](Cc1ccc(-c2ccccc2)cc1)NC(=O)CCCCCCCC(=O)NO	1.68	6.1	9.54	2.33	0.28	4.09	21	33	7	2.7	42	9.9		
COC(=O)[C@H](Cc1ccc(-c2cccs2)cc1)NC(=O)CCCCCCC(=O)NO	0.57	0.58	5.07	9.99	0.98	0.51	4	6	3	0.4	8	1.8		
COC(=O)[C@H](Cc1ccc(-c2ccoc2)cc1)NC(=O)CCCCCCCC(=O)NO	3.03	0.68	10.3	1.05	4.46	9.81	32	35	21	4	44	10		
CN(C)c1ccc(C(=O)NCCCCCCC(=O)NO)cc1	0.24	0.08	2.96	0.75	3	3.95								
COC(=O)[C@H](Cc1ccc(Br)cc1)NC(=O)CCCCCCC(=O)NO	3.19	4.98	22.9		0.64	13.5	22	25	15	3	> 50	> 50		
COC(=O)[C@H](Cc1ccc(-c2ccccc2)cc1)NC(=O)CCCCCCC(=O)NO	0.44	0.58	1.22	1.05	0.76	1.16	5							
COC(=O)[C@H](Cc1ccc(-c2ccco2)cc1)NC(=O)CCCCCCC(=O)NO	7.53	6.76	2.61	4.49	1.11	0.58	1.5							
CC1(C)NC(=O)[C@H](CCCCCC(=O)NO)NC(=O)[C@H]2CCCN2C(=O)[C@H](Cc2ccccc2)NC1=O (cyclo([Aib]F[dP][Asu](NHOH)))	0.021	0.23	0.0004	0.04	0.09	0.01								
COC(=O)[C@H](Cc1ccc(-c2ccoc2)cc1)NC(=O)CCCCCCC(=O)NO	3.18	2.25	6.35	1.13	1.41	5.62	1.5							
COC(=O)[C@H](Cc1ccc(-c2ccc3ccccc3c2)cc1)NC(=O)CCCCCCCC(=O)NO			10.5	2.85	1.38	3.7	4						5.19	3.76
COC(=O)[C@H](Cc1ccc(Br)cc1)NC(=O)CCCCCCCC(=O)NO	2.11	0.68	28.4	4.67	3.1	6.09	0.9							
COC(=O)[C@H](Cc1ccc(-c2cccs2)cc1)NC(=O)CCCCCCCC(=O)NO	2.55	0.84	16.8	4.09	3.04	4.1	4							
COC(=O)[C@H](Cc1ccc(-c2ccc3ccccc3c2)cc1)NC(=O)CCCCCCC(=O)NO	0.63	0.91	2.98	1.17	0.69	2.55	1.9							
COC(=O)[C@H](Cc1ccc(-c2ccsc2)cc1)NC(=O)CCCCCCC(=O)NO	0.59	0.5	3.34	4.02	1.18	0.83	1.5							

Reference: ChEMBL document CHEMBL1144006, “Phenylalanine-containing hydroxamic acids as selective inhibitors of class IIb histone deacetylases (HDACs)” (Bioorg Med Chem, 2008)
